pEC50, pIC50: −log10 of the molar value. Activity calls are given as the source filed them. No cut-off for these calls is given here.
Legend:
Rattus norvegicus [1] = species on record: Rattus norvegicus; assay: Inhibition of TEAD in rat VSMC assessed as reduction in MAYDM m-RNA expression at 60 uM by RT-qPCR analysis
How it was run: (§1)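 Rat aortic VSMCs (male Sprague-Dawley, 10% FCS/DMEM) were treated with 60 μM compound for 6 h; n = 3. Total RNA was reverse-transcribed with random primers and quantified by SYBR Green qPCR. Data were normalized to nonstimulated controls.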

[2] = (§2) Inhibition of TEAD (unknown origin) expressed in rat VSMC after 6 hrs by nanoluciferase reporter gene assay
How it was run: (§3)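 Rat aortic VSMCs stably transduced with the 8×TEAD secreted nanoluciferase reporter were treated with compound over a concentration range for 6 h. Conditioned medium was assayed for nanoluciferase activity.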

Rattus norvegicus [3] = species on record: Rattus norvegicus; assay: as §2; how it was run: as §3
[4] = target: Transcriptional enhancer factor TEF-4 (Homo sapiens, UniProt Q15562); assay: Inhibition of Gal4-fused TEAD2 (unknown origin) interaction with YAP expressed in human HeLa cells assessed as basal transcriptional activity level after 6 hrs by nanoluciferase reporter gene assay; type: cell-based
VSMC [5] = assay: Antiproliferative activity against human VSMC assessed as reduction in EdU incorporation after 18 hrs by Hoechst 33342 staining-based fluorescence assay; type: functional, cell-based
VSMC [6] = assay: Antiproliferative activity against rat VSMC assessed as reduction in EdU incorporation after 18 hrs by Hoechst 33342 staining-based fluorescence assay; type: functional, cell-based
HeLa [7] = assay: Inhibition of TEAD in human HeLa cells assessed as reduction in CTGF m-RNA expression incubated for 2 hrs followed by compound wash out and re-treatment for 4 hrs by NanoGlo assay; type: cell-based
VSMC [8] = assay: Inhibition of GAPDH m-RNA expression in rat VSMC at 60 uM by RT-qPCR analysis; type: functional, cell-based; how it was run: as §1
VSMC [9] = assay: Antimigratory activity in rat VSMC incubated for overnight followed by media replacement and measured every hour for 24 hrs by phase contrast microscopic analysis; type: functional, cell-based
How it was run: (§4)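 IncuCyte real-time scratch wound assay. Cells were seeded in 96-well plates and grown 36 h, then pretreated overnight with compound. Wells were scratched and the medium was replaced with compound-containing medium. Phase-contrast images of the wound were taken hourly for 24 h and relative wound confluence was calculated; n = 4.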

HeLa [10] = assay: Inhibition of TNT1 m-RNA expression in human HeLa cells incubated for 2 hrs followed by compound wash out and re-treatment for 4 hrs by NanoGlo assay; type: functional, cell-based
VSMC [11] = assay: Antimigratory activity in […] incubated for overnight followed by media replacement and measured every hour for 24 hrs by phase contrast microscopic analysis; type: functional, cell-based; how it was run: as §4
HeLa [12] = assay: Antimigratory activity in human HeLa cells at 40 to 80 uM incubated for overnight followed by media replacement and measured every hour for 24 hrs by phase contrast microscopic analysis; type: functional, cell-based; how it was run: as §4
[13] = target: T1, Serum response factor (Homo sapiens) (UniProt P11831); assay: Inhibition of SRF (unknown origin) mediated VP16 transcription expressed in human HeLa cells assessed as basal transcriptional activity level up to 100 uM after 6 hrs by nanoluciferase reporter gene assay; type: cell-based
T1 sequence (whole entry): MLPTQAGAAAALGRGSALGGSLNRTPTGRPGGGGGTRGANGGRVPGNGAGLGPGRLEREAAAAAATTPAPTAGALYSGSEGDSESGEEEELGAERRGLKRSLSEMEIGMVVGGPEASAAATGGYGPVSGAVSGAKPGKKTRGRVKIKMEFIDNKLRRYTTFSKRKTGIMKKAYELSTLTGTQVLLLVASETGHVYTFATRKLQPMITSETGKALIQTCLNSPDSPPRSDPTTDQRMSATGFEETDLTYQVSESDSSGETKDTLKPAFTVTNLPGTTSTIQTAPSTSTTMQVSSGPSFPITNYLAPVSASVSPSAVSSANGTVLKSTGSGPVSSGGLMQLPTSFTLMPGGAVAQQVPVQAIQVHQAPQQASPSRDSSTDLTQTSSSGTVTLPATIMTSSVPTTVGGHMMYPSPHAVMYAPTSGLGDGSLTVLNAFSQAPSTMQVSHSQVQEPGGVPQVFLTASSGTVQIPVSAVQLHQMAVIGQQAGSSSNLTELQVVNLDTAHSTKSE

[14] = target: Transcriptional enhancer factor TEF-1 (Homo sapiens, UniProt P28347); assay: Binding affinity to TEAD1 (194 to 411 residues) (unknown origin) by NMR analysis
How it was run: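 STD NMR at 700 MHz in PBS pH 7.4 containing 60% D2O, with about 20 μM TEAD1 and 2 mM compound. Saturation time 7 s; on-resonance 0.85 ppm, off-resonance −28 ppm; eight scans. Blank runs without protein or ligand were included.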

Rattus norvegicus [15] = species on record: Rattus norvegicus; assay: Inhibition of TEAD in rat VSMC assessed as reduction in PAI1 m-RNA expression at 60 uM by RT-qPCR analysis; how it was run: as §1

Sequence of Transcriptional enhancer factor TEF-1 (P28347 whole entry, the tested form may be a part): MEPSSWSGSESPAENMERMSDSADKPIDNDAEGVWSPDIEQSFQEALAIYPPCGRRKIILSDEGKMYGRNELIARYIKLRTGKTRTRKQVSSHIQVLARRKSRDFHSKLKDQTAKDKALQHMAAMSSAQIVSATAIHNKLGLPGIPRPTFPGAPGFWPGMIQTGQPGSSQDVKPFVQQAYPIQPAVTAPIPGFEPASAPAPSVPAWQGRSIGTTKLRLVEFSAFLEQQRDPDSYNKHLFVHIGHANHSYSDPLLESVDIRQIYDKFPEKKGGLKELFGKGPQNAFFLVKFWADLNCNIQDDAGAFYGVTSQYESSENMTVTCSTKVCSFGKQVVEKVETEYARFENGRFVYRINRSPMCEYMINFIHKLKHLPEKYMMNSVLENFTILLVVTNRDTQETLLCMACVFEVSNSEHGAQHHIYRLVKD
Sequence of Transcriptional enhancer factor TEF-4 (Q15562 whole entry, the tested form may be a part): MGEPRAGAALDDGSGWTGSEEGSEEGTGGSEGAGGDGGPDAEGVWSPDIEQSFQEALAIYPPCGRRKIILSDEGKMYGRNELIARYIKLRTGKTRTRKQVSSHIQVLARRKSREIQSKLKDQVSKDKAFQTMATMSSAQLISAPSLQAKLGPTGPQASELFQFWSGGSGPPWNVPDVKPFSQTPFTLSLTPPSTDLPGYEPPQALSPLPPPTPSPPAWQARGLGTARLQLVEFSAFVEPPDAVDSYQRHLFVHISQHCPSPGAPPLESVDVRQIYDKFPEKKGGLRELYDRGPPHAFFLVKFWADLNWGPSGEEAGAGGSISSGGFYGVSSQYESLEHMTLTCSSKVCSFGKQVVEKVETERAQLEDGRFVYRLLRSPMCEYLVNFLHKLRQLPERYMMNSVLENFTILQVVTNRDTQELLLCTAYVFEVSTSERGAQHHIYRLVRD

Cc1ccc2c(c1)c1c3n2CCNC3CCC1 (stereo unspecified) [PIRLINDOLE]
inhibition (Rattus norvegicus [1]): Active
pIC50 [2]: 4.62
inhibition (Rattus norvegicus [3]): Dose-dependent effect
pIC50 [4]: 4.48
pEC50 (VSMC [5]): 5.82
Activity (VSMC [6]): Dose-dependent effect
pEC50 (VSMC [6]): 5.00
inhibition (HeLa [7]): Dose-dependent effect
inhibition (VSMC [8]): inactive
Activity (VSMC [9]): Dose-dependent effect
inhibition (HeLa [10]): inactive
Activity (VSMC [11]): Dose-dependent effect
Activity (HeLa [12]): Active
inhibition [13]: inactive
Activity [14]: Active
inhibition (Rattus norvegicus [15]): Active

— ChEMBL document CHEMBL4422642, “Antiproliferative and Antimigratory Effects of a Novel YAP-TEAD Interaction Inhibitor Identified Using in Silico Molecular Docking” (J Med Chem, 2019)
